These results are taken from ChEMBL document CHEMBL1811864 (Bioorg Med Chem, 2011).

One data set relates to Aliivibrio fischeri. Nature of the data set: Growth inhibition of Vibrio fischeri ESI 114 (delta-LuxI) at 10 uM after 4 to 16 hrs. In kind it is organism-based. The settings on record: in vivo. In short, it runs like this: (§1)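 Bacterial growth was monitored over the reporter gene assay time course (4–16 h) with compounds at 10 µM.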
The target in data set [1] is T1, Transcriptional activator protein LasR (Pseudomonas aeruginosa (strain ATCC 15692 / PAO1 / 1C / PRS 101 / LMG12228), UniProt P25084).
T1 sequence (P25084 whole entry): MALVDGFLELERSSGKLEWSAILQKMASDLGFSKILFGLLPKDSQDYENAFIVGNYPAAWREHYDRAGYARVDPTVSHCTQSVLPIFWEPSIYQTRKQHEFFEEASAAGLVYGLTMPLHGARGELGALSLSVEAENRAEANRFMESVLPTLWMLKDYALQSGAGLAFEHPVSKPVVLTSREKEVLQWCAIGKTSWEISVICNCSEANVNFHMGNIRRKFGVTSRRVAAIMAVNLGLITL
Nature of the data set: Agonist activity at Pseudomonas aeruginosa PAO1 MW1 (pUM15) LasR after 8 hrs by YFP fluorescence reporter gene assay relative to OdDHL.

A further data set has as its system Escherichia coli. Nature of the data set: Growth inhibition of Escherichia coli DH5alpha (pJN105L + pSC11) at 10 uM after 4 to 16 hrs. Format: organism-based, DH5[alpha]. The settings on record: in vivo. An outline of the steps:
as §1

Data set [2] can be described thus: Agonist activity at Escherichia coli DH5alpha (pJN105L + pSC11) LasR after 8 hrs by beta-galactosidase reporter gene assay relative to OdDHL. In kind it is functional, Escherichia coli DH5[alpha].
For data set [3], the target named is T2, Transcriptional activator protein LuxR (Aliivibrio fischeri) (UniProt P12746).
T2 sequence (whole entry): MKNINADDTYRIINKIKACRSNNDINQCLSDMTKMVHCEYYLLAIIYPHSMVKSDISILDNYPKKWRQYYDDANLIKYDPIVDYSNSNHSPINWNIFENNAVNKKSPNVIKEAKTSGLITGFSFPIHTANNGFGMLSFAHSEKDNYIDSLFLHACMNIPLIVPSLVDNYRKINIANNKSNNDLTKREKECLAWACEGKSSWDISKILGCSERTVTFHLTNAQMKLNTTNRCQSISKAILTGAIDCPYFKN
In words: Agonist activity at Vibrio fischeri ESI 114 (delta-LuxI) LuxR at 10 uM after 8 hrs by […] relative to […]. Format: functional. An outline of the steps: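 V. fischeri ESI 114 lacking LuxI synthase but keeping its native lux operon; LuxR activity read as luminescence. Compounds were screened at 10 µM alone, without native AHL. Signal was normalized to the native-ligand positive control.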

Data set [4] concerns Agrobacterium tumefaciens. Nature of the data set: Growth inhibition of Agrobacterium tumefaciens WCF (pCF372) at 10 uM after 4 to 16 hrs. The conditions noted are these: in vivo. In kind it is organism-based. In short, it runs like this: as §1
Data set [5] deals with Escherichia coli DH5[alpha]. In words: Agonist activity at Escherichia coli DH5alpha (pJN105L + pSC11) LasR at 10 uM after 8 hrs by beta-galactosidase reporter gene assay relative to OdDHL. Format: functional.
Data set [6] addresses T3, Transcriptional activator protein LasR (Pseudomonas aeruginosa (strain ATCC 15692 / PAO1 / 1C / PRS 101 / LMG12228)) (UniProt P25084).
T3 sequence (whole entry): T1 sequence (P25084 whole entry)
Nature of the data set: Agonist activity at Pseudomonas aeruginosa PAO1 MW1 (pUM15) LasR at 10 uM after 8 hrs by YFP fluorescence reporter gene assay relative to OdDHL.

The target of data set [7] is T4, Transcriptional activator protein TraR (Agrobacterium tumefaciens) (UniProt P33905).
T4 sequence (whole entry): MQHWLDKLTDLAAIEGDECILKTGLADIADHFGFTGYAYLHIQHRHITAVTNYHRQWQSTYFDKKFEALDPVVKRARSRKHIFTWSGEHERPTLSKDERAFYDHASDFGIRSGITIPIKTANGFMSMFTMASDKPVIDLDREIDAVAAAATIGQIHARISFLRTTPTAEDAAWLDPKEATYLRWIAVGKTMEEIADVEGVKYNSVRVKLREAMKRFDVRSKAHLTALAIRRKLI
Nature of the data set: Agonist activity at Agrobacterium tumefaciens WCF (pCF372) TraR at 10 uM after 8 hrs by beta-galactosidase reporter gene assay relative to […]. In kind it is functional. A general note: Reporter assays use an easily measured gene product as a stand-in for the process of interest.

The test system of the next data set is Pseudomonas aeruginosa. In words: Growth inhibition of Pseudomonas aeruginosa PAO1 MW1 (pUM15) at 10 uM after 4 to 16 hrs. The conditions noted are these: in vivo. Format: organism-based. An outline of the steps: as §1
Data set [8] deals with T4, Transcriptional activator protein TraR (Agrobacterium tumefaciens). In words: Antagonist activity at Agrobacterium tumefaciens WCF (pCF372) TraR assessed as inhibition of […]-induced quorum sensing activation at 10 uM after 8 hrs by beta-galactosidase reporter gene assay relative to untreated control. In kind it is functional.
In data set [9] the target is T2, Transcriptional activator protein LuxR (Aliivibrio fischeri). Nature of the data set: Antagonist activity at Vibrio fischeri ESI 114 (delta-LuxI) LuxR assessed as inhibition of […]-induced quorum sensing activation at 10 uM after 8 hrs by […] relative to untreated control. Format: functional.
Data set [10] addresses T1, Transcriptional activator protein LasR. In words: Agonist activity at Pseudomonas aeruginosa PAO1 MW1 (pUM15) LasR assessed as quorum sensing activation after 8 hrs by […].
The target of data set [11] is T5, Transcriptional activator protein TraR (Agrobacterium tumefaciens, UniProt P33905).
T5 sequence (P33905 whole entry): T4 sequence (whole entry)
In words: Antagonist activity at Agrobacterium tumefaciens WCF (pCF372) TraR assessed as inhibition of OOHL-induced quorum sensing activation after 8 hrs by beta-galactosidase reporter gene assay.

The test system of data set [12] is Escherichia coli DH5[alpha]. In words: Antagonist activity at Escherichia coli DH5alpha (pJN105L + pSC11) LasR assessed as inhibition of OdDHL-induced quorum sensing activation at 10 uM after 8 hrs by beta-galactosidase reporter gene assay relative to untreated control. In kind it is functional.
Data set [13] deals with T3, Transcriptional activator protein LasR (Pseudomonas aeruginosa (strain ATCC 15692 / PAO1 / 1C / PRS 101 / LMG12228)). In words: Antagonist activity at Pseudomonas aeruginosa PAO1 MW1 (pUM15) LasR assessed as inhibition of OdDHL-induced quorum sensing activation at 10 uM after 8 hrs by […] relative to untreated control. In kind it is functional. An outline of the steps:
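P. aeruginosa PAO1 MW1 (pUM15) lacks functional LasI and carries a LasR-responsive promoter driving YFP, so fluorescence is the read-out. Compounds were tested at 10 µM. […] Background from wells with no compound or AHL was subtracted. Assays were done in triplicate.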

The target in data set [14] is T6, Transcriptional activator protein LuxR (Aliivibrio fischeri, UniProt P12746).
T6 sequence (P12746 whole entry): T2 sequence (whole entry)
In words: Antagonist activity at Vibrio fischeri ESI 114 (delta-LuxI) LuxR assessed as inhibition of OHHL-induced quorum sensing activation after 8 hrs by […].

Data set [15] in a line: Hydrolytic stability of the compound in Luria-Bertani medium containing Pseudomonas aeruginosa PA01 MW1 (pUM15) assessed as half life by measuring YFP fluorescence. In kind it is physicochemical.
The nature of data set [16]: Antagonist activity at Escherichia coli DH5alpha (pJN105L + pSC11) LasR assessed as inhibition of OdDHL-induced quorum sensing activation after 8 hrs by beta-galactosidase reporter gene assay. Format: functional, Escherichia coli DH5[alpha].
Data set [17] addresses T5, Transcriptional activator protein TraR. In words: Agonist activity at Agrobacterium tumefaciens WCF (pCF372) TraR after 8 hrs by beta-galactosidase reporter gene assay relative to OOHL.
In data set [18] the target is T6, Transcriptional activator protein LuxR. In words: Agonist activity at Vibrio fischeri ESI 114 (delta-LuxI) LuxR after 8 hrs by […] relative to […]. In kind it is functional.

Molecules are shown by their SMILES.

For the compound `CCCCCCCCCCCC(=O)N[C@H]1CCSC1=O`, the Activity result was “Non-toxic” in the data set on Aliivibrio fischeri; “Non-toxic” in the data set with Escherichia coli; 0% in data set [3]; “Non-toxic” in data set [4]; 94% in data set [5]; 42% in [6]. In addition, the Activity in data set [7] was 0%; in the data set on Pseudomonas aeruginosa, “Non-toxic”. Moreover, the EC50 in data set [1] came to 21 µM; in data set [2] it was 1.9 µM. Besides, the inhibition in data set [8] is 6%; in data set [9], 57%.
Take `CCCC(=O)CC(=O)N[C@H]1CCSC1=O`: the Activity result in the data set with Aliivibrio fischeri is “Non-toxic”; in the data set with Escherichia coli, “Non-toxic”; in [3], 0%; in [4] it was “Non-toxic”; in data set [5], 96%; in [6], 76%. The Activity was 1% in data set [7] and “Non-toxic” in the data set on Pseudomonas aeruginosa. Moreover, the EC50 was 13 µM in data set [1], 0.13 µM in data set [2] and 13 µM in [10]. The inhibition in data set [8] turned out to be 93%; in data set [9] it was 62%. Besides, the half-maximal inhibitory concentration (IC50) in [11] was 3.2 µM.
On to `O=C(CCc1cc2ccccc2[nH]1)N[C@H]1CCSC1=O`, for which the Activity result in the data set on Aliivibrio fischeri was “Non-toxic”; with Escherichia coli, “Non-toxic”; in [3], 0%; in data set [4], “Non-toxic”; in data set [5], 4%; in data set [6], 10%. Moreover, the Activity in data set [7] is 0%; in the data set with Pseudomonas aeruginosa it was “Non-toxic”. The EC50 in data set [2] is 1.8 µM. Besides, the inhibition in data set [12] is 16%; in [13] it was -7%; in data set [9], 68%.
With `CCCCCCCCCC(=O)CC(=O)N[C@H]1CCSC1=O`, the Activity entry with Aliivibrio fischeri is “Non-toxic”; with Escherichia coli, “Non-toxic”; in data set [3], 0%; in data set [4] it was “Non-toxic”; in data set [5], 94%; in data set [6], 88%. Moreover, the results for the Activity (in [7]; in the data set on Pseudomonas aeruginosa) were 1% and “Non-toxic”, respectively. For the same compound, the EC50 in data set [2] is 0.092 µM. The 50% inhibitory concentration (IC50) in data set [14] amounted to 0.45 µM. The half-life in data set [15] was 82.3 h. For the same compound, the inhibition in data set [8] was found to be 92%; in [9] it was 99%.
With `CCCCCCCC(=O)N[C@H]1CCSC1=O`, the Activity result in the data set on Aliivibrio fischeri is “Non-toxic”; in the data set on Escherichia coli, “Non-toxic”; in data set [3], 0%; in [4], “Non-toxic”; in data set [5], 85%; in data set [6], 0%. Besides, the Activity in data set [7] was 0%; with Pseudomonas aeruginosa it was “Non-toxic”. Also, the half-inhibitory concentration (IC50) in [16] worked out at 0.14 µM; in [14], 0.13 µM. Moreover, the inhibition in [12] is 64%; in data set [13], -7%; in data set [8] it was 99%; in data set [9] it was 80%.
With `CCCCCC(=O)CC(=O)N[C@H]1CCSC1=O`, the Activity entry in the data set with Aliivibrio fischeri is “Non-toxic”; in the data set on Escherichia coli, “Non-toxic”; in [3], 0%; in data set [4], “Non-toxic”; in data set [6], 3%; in data set [7], 50%. Besides, the Activity entry in the data set with Pseudomonas aeruginosa was “Non-toxic”. The IC50 in data set [14] was 0.35 µM. Further, the inhibition was -8% in data set [13] and 99% in [9]. In data set [17], this compound had an EC50 of 20 µM.
For `CCCCCCCCCC(=O)CC(=O)N[C@H]1CCOC1=O`, the half-life in data set [15] was 48.2 h.
As to `CCCCCCC(=O)N[C@H]1CCSC1=O`, the Activity result with Aliivibrio fischeri is “Non-toxic”; in the data set with Escherichia coli, “Non-toxic”; in data set [3], 0%; in data set [4], “Non-toxic”; in [5] it was 8%; in data set [6] it was 0%. The values for the Activity (in [7]; in the data set with Pseudomonas aeruginosa) were 0% and “Non-toxic”, respectively. Also, the IC50 in [16] came out at 0.79 µM; in [14], 0.31 µM; in [11], 10 µM. Moreover, the inhibition in data set [12] is 78%; in data set [13] it was -8%; in data set [8] it was 78%; in [9] it was 78%.
Take `O=C(Cc1cccc([N+](=O)[O-])c1)N[C@H]1CCSC1=O`: the Activity result in the data set on Aliivibrio fischeri is “Non-toxic”; in the data set with Escherichia coli, “Non-toxic”; in data set [3], 21%; in [4], “Non-toxic”; in data set [5] it was 82%; in data set [6], 5%. Moreover, the Activity in data set [7] is 1%; in the data set on Pseudomonas aeruginosa, “Non-toxic”. The EC50 was determined as 4.1 µM in data set [2] and 11 µM in data set [18]. For the same compound, the inhibition in data set [13] was -7%; in data set [8], 33%; in [9], 19%.

Usually EC50 stands for the midpoint of the concentration-response curve. What is called inhibition is the drop in the measured response relative to a control, in per cent. As a reminder, the IC50 is the concentration that inhibits the measured activity by half. In general, half-life refers to how long it takes for the measured level to halve.
